# Assay outcomes from PubChem BioAssay.
# PRMT1 inh: inhibitors of human PRMT1; inhibition, % at 2.79 µM; Q99873; recombinant PRMT1, activity-based probe fluorescence polarization; 370,000 tested, 1.3% active;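 active = inhibition above about 21% made by adding two undisclosed values, limit read from the data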
# DAGLB inh: diacylglycerol lipase beta (human) inhibition | 340,000 tested, 0.059% active | AID 504411 | inhibition, % at 5.17 µM | Q8NCG7 | HEK293T DAGLB membrane lysate, EnzChek fluorogenic substrate; in the data active = inhibition above about 34%;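 note: 0% = enzyme with vehicle and 100% = wells lacking enzyme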
# LEDGF integ inh: blocks HIV-1 LEDGF/p75-dependent DNA integration; inhibition, % at 3.7 µM; TR-FRET IN-LEDGF/p75 DNA integration, Eu/Cy5; AID 743269; 370,000 tested, 0.64% active;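 active = inhibition above the screen-wide mean plus 3 SD, cut at about 13% in these data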;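 note: signal is the Cy5 over europium emission ratio at 671 and 618 nm; 0% = plate median of compound wells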
# rCAG binder: molecules binding r(CAG) RNA repeats. r(CAG) RNA repeat, TO-PRO-1 dye displacement fluorescence. inhibition, % at 3 µM. 370,000 tested, 1.3% active;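 active = inhibition above the plate cutoff, the mean of all test compounds on that plate plus 3 SD, cut at about 35% in these data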;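 note: 0% = DMSO alone and 100% = 100 µM mitoxantrone as full dye displacement; higher means more dye released from RNA so lower well fluorescence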
# ABHD4 inh: inhibits mouse alpha/beta hydrolase domain 4 | inhibition, % at 8.92 µM | Q8VD66 | AID 720543 | purified mABHD4, FP-Rh probe fluorescence polarization | 370,000 tested, 0.54% active;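 active = inhibition exceeding the mean over every tested compound plus 3 SD, cut at about 30% in these data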;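 note: 0% = plate median of compound wells and 100% = S159A mutant with DMSO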
#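 System: mouse ABHD4 enzyme, wild type / Medium: HEPES pH 7.0, NaCl, Pluronic buffer / Reagent: FP-Rh activity-based fluorescent probe / Control set: S159A mutant high control, sample median low control / Detection: fluorescence polarization with parallel and perpendicular emission, 525/598 nm / Schedule: 45 min + 60 min at 25 °C / Compound dosing: 8.92 µM, single dose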
# HTRA1 inhibitor: HTRA1 (human) protease inhibition | Q92743 | 340,000 tested, 0.5% active | recombinant HTRA1, FP-rhodamine activity-based probe, fluorescence polarization | inhibition, % at 5.96 µM | AID 504803; in the data active = inhibition above about 36%;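 note: 0% = enzyme with DMSO and 100% = wells lacking enzyme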
# Target sequence (Q92743 whole entry, looked up): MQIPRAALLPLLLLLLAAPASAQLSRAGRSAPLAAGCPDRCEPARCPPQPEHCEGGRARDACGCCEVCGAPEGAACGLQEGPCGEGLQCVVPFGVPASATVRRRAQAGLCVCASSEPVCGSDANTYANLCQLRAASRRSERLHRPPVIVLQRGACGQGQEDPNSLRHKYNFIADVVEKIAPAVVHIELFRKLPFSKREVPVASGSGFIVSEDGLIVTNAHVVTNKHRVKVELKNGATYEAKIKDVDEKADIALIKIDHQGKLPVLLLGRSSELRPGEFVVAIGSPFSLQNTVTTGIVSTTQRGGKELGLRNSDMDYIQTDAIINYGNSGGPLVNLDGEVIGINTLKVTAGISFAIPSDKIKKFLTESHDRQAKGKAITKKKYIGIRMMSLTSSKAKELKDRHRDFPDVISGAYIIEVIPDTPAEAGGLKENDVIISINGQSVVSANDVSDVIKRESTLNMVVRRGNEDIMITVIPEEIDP
# * = called active by the depositor; i = inactive; . = not tested or not shown. Only some compounds are listed: those with a hit (about 3.2% of all), similar ones and a draw of the others.
SMILES,PRMT1 inh,DAGLB inh,LEDGF integ inh,rCAG binder,ABHD4 inh,HTRA1 inhibitor
COc1ccc(N(C(=O)C(C)C)S(=O)(=O)c2cccs2)cc1,0,-4,-3,-2,-1,8
CC(=O)Oc1ccc2c(c1)Oc1cc(OC(C)=O)ccc1C21OC(=O)c2ccccc21,.,i,.,.,.,124*
COc1cccc(CNC(=O)C23CN(Cc4ccccc4)CC2C(c2ccc([N+](=O)[O-])cc2)=NO3)c1 (stereo unspecified),6,-5,-1,3,3,-13
CCOC(=O)c1ccc(NS(=O)(=O)c2ccc3c(c2)CCCN3C(C)=O)cc1,1,-1,-1,3,1,0
CC(C)Cc1ccc(CN2C(C)C(=O)N(Cc3cn(Cc4ccco4)nn3)CCS2(=O)=O)cc1 (stereo unspecified),7,.,8,51*,2,.
O=C1c2c([N+](=O)[O-])cc([N+](=O)[O-])cc2S(=O)N1Cc1ccccc1 (stereo unspecified),21*,1,0,5,10,-1
Cc1c(C(=O)Oc2ccc(Cl)cc2)n(C)oc1=O,-2,2,3,0,0,4
CON=C(C(=O)NC1C(=O)N2C(C(=O)O)=C(CSc3nc(=O)c(=O)[nH]n3C)CSC12)c1csc(N)n1 (stereo unspecified),21*,0,5,17,-5,5
CCC(=O)NC(NC(=S)Nc1cccc2cccnc12)C(Cl)(Cl)Cl (stereo unspecified),1,-4,3,11,-1,-5
CCn1cc(/C=C/C(=O)Nc2ccn(Cc3c(F)c(F)cc(F)c3F)n2)cn1,22*,5,-1,6,-1,-2
O=S(=O)(Nc1cc(Sc2cccc3cccnc23)c(O)c2ccccc12)c1ccc(F)cc1,73*,.,24*,16,38*,.
CC(c1ccco1)N(C(=O)c1ccccc1NS(=O)(=O)c1ccc(Cl)c([N+](=O)[O-])c1)c1ccccn1 (stereo unspecified),1,11,1,69*,-5,-5
COc1ccc(CNS(=O)(=O)c2ccc(OC)cc2)cc1,-2,-3,-4,1,-9,-9
N#Cc1ccc2c(c1)nnn2-c1ccccc1,-3,.,-3,0,-3,.
COc1cc2c(cc1OC)-c1cc3ccc4c(c3c[n+]1CC2)OCO4,57*,-12,5,-67,12,6
O=C(c1ccco1)N1CCN(CCCCN2C(=O)c3ccccc3C2=O)CC1,2,1,3,-5,1,-2
COc1ccc(C(=O)CCN2CCc3cc(OC)c(OC)cc3C2)cc1,22*,2,-2,-6,5,0
CCOC(=O)c1c(OCCO)nn(-c2ccccc2)c1N,2,1,0,1,0,-3
CCCOc1ccc(NC(=O)C2CC(=O)N3CCCN=C3S2)cc1 (stereo unspecified),12,1,1,13,0,-4
COc1ccc2nc(Nc3nc(CSc4nc5ccccc5[nH]4)cc(=O)[nH]3)nc(C)c2c1,-3,2,0,20,5,-9
Cc1nc2ccccc2c(=O)n1NC(=O)c1ccc([N+](=O)[O-])cc1Cl,-3,2,-2,3,-1,-2
O=C(C(Sc1ccccc1)c1ccccc1)N1CCOCC1 (stereo unspecified),1,-1,3,-5,6,1
CC(C)c1ccc(N2C(=O)CC(Sc3nc4ccccc4o3)C2=O)cc1 (stereo unspecified),23*,-8,-2,8,-2,-22
C/C(=C(/CCO)SSCC1CCCO1)N(C=O)Cc1cnc(C)nc1N (stereo unspecified),24*,0,6,4,-50,-2
CC1(C)CC(=O)C2=C(C1)Nc1cc(Cl)ccc1S2,3,1,-4,-5,10,6
SMILES,PRMT1 inh,DAGLB inh,LEDGF integ inh,rCAG binder,ABHD4 inh,HTRA1 inhibitor
Cc1coc(NC(=O)CSc2nc(-c3ccncc3)cc(C(F)(F)F)c2C#N)n1,-1,0,-3,-5,2,5
Cc1ccc(NC(=O)CCN2C(=O)C3C4CCC(C4)C3C2=O)cc1[N+](=O)[O-] (stereo unspecified),3,0,-10,-2,7,1
Cn1c(-c2cnn(-c3ccccc3)c2-n2cccc2)n[nH]c1=S,0,1,4,-1,4,0
CC1(C)C(C(=O)O)N2C(=O)C(NC(=O)Cc3ccccc3)C2S1=O (stereo unspecified),23*,-1,0,1,-1,5
CC1CN(C(=O)c2cccc(S(=O)(=O)Nc3ccccc3Cl)c2)CC(C)O1 (stereo unspecified),-1,-1,1,10,-2,2
COc1ccc(-c2nnc(Nc3nc4c(OC)cccc4s3)o2)c(OC)c1,-4,11,-5,51*,10,10
O=S(=O)(Nc1nc2ccccc2s1)c1ccc(Br)s1,5,13,4,50*,-28,-24
COc1cc2[nH]c(=O)n(C3CCCCC3)c(=O)c2cc1OC,-3,-3,-6,1,-7,2
CN1CCN(C(=O)/C(=C/c2ccccc2Cl)NC(=O)c2ccccc2)CC1,1,-1,45*,0,8,16
CCn1c2ccccc2c2cc(NC(C)=O)ccc21,2,2,-3,0,4,7
O=C1NC(=Nc2ccc3ccccc3c2)S/C1=C/c1ccco1,2,11,10,44*,6,-6
COc1ccc(COC(=O)N/C=C/c2ccco2)cc1,14,0,0,7,10,9
Fc1ccc(C2CC(c3ccco3)=Nc3ccccc3S2)cc1 (stereo unspecified),71*,-4,-1,-2,2,6
N#Cc1ccc(OCC(=O)NC2=NCCS2)cc1,27*,0,-4,1,-1,6
COc1ccc([C@@H]2CC=C(C(=O)O)[C@H](c3cccc(Cl)c3)N2S(=O)(=O)c2ccccc2C)cc1,5,6,9,74*,-9,-22
CC1CCN(Cc2nnnn2CCCC(=O)NC(c2ccccn2)C(F)(F)F)CC1 (stereo unspecified),0,-2,28*,-8,1,6
CCC(Sc1nc(C)cc(C)n1)C(=O)NC1=NN=C(c2ccc(C)cc2)CS1 (stereo unspecified),49*,-22,-2,3,0,-3
CS(=O)(=O)N(CC(=O)NCC1CCCO1)c1cccc(Cl)c1 (stereo unspecified),0,-4,-3,-2,8,2
Cc1oc(-c2ccc(F)cc2)cc1-c1nn2c(-c3ccoc3C)nnc2s1,20,15,38*,36*,14,10
CCCn1c(N)c(N(CCOC)C(=O)CSc2cc(C)c3cccc(C)c3n2)c(=O)[nH]c1=O,-1,0,0,0,4,4
COc1cc(/C=C(\C#N)c2nc3ccc(C)cc3[nH]2)cc([N+](=O)[O-])c1O,1,27,1,63*,29,30
O=C(COC(=O)Cc1cccs1)Nc1ccc(OC(F)(F)F)cc1,78*,-2,1,-29,108*,0
